Screening results: PubChem BioAssay, Sanford-Burnham Center for Chemical Genomics
An excerpt weighted towards active compounds, which were near 1.2% of everything screened.
HKDC1 inhibitor = blocks human hexokinase HKDC1 activity | recombinant HKDC1, G6PDH/diaphorase resazurin coupled fluorescence | inhibition, % at 20 µM | hit rate 0.16% among 340,000 | AID 493160;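 active means inhibition above about 35% when tested at 20 µM, limit read from the data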
Target sequence (Q2TB90 whole entry, looked up): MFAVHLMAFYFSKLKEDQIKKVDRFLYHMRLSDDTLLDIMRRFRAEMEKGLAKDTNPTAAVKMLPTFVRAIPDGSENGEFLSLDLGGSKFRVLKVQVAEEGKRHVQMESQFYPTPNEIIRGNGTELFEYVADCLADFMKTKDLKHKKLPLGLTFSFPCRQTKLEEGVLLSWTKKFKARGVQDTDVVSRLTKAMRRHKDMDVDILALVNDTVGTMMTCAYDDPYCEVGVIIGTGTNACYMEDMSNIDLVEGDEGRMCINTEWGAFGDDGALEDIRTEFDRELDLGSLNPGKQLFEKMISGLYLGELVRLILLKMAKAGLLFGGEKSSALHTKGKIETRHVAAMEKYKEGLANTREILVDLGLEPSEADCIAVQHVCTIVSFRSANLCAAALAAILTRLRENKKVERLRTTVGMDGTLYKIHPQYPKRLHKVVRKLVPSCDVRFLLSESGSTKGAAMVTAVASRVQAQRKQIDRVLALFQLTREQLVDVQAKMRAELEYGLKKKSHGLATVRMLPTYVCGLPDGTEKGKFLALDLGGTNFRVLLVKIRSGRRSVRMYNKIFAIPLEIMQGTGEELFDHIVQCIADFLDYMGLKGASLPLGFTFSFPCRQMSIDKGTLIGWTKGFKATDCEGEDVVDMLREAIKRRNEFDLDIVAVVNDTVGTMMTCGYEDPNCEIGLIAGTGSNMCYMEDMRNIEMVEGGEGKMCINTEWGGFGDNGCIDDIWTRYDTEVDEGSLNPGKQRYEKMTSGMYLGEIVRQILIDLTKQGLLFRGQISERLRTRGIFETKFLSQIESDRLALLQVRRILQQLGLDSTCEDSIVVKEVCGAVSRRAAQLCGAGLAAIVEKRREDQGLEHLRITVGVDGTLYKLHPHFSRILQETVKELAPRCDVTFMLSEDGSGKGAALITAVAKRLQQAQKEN
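System: Recombinant HKDC1 hexokinase | Amount: HKDC1 at 5 µg/mL | Reagent: Glucose with 1 mM ATP | Doses: Single 20 µM dose | Incubation: Reaction time 90 min, room temperature, protected from light | Signal: Coupled resazurin fluorescence, excitation 525 nm, emission 613 nm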
Diaphorase inh = diaphorase inhibition or chemical oxidation counter-screen; diaphorase resazurin-to-resorufin fluorescence, NADH, 16 min; bacterial (C. kluyveri) enzyme, not human; inhibition, % at 20 µM; hit rate 0.69% among 190,000; AID 1217;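 active means primary screen inhibition at 20 µM above a set limit, cut at about 50% in these data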
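controls = No-NADH positive control and DMSO neutral control | system = Clostridium kluyveri diaphorase enzyme | timing = reaction incubation of 16 min at room temperature | signal = resorufin fluorescence 544/590 nm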
Diaphorase act = counter-screen for diaphorase-based assays: diaphorase activators and chemical reducers; activation factor at 20 µM; AID 1229; Diaphorase/resazurin coupled assay, resorufin fluorescence, 16 min; active compounds read high; 1 = vehicle wells, 0 = NADH-free wells; hit rate 0.005% among 190,000;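 active means diaphorase activity raised at least twofold by the compound at 20 µM; inactive means activation factor below 2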
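Material: bacterial diaphorase enzyme (C. kluyveri); amount: enzyme 0.07 U/mL final; reagent: NADH substrate 0.114 mM plus resazurin dye 0.1 mM, final; doses: single compound dose of 20 µM, 1% DMSO final; timing: 16 min enzyme reaction, ambient temperature; measured by: fluorescence of resorufin, 544 nm excitation, 590 nm emission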
G6PDH counter = L. mesenteroides G6PDH inhibition counter-screen | inhibition, % at 5 µM | Purified L. mesenteroides G6PDH, diaphorase/resazurin coupled fluorescence, 45 min | hit rate 0.12% among 200,000; in the data active means inhibition above about 50%
PfG6PD inh = PfG6PD (Plasmodium falciparum) enzyme inhibition. PfGluPho enzyme, NADPH resazurin-diaphorase fluorescence. hit rate 0.78% among 350,000. inhibition, % at 20 µM;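 active means inhibition reaching at least a set limit at 20 µM in the primary screen, cut at about 59% in these data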
PfG6PD confirm = confirmation of Plasmodium falciparum G6PD inhibitors; shares compounds with PfG6PD inh; recombinant PfGluPho, NADPH-diaphorase-resazurin fluorescence; inhibition, % at 20 µM; hit rate 34% among 2,400;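 active means inhibition of at least 50% at 20 µM in any single replicate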
Diaph ctr 10uM = diaphorase inhibition or oxidation at 10 uM NADPH; shares compounds with PfG6PD inh; diaphorase-coupled resazurin reduction, fluorescence, NADPH 10 uM; inhibition, % at 20 µM; hit rate 39% among 820;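 active means average inhibition reaching 50% or more with the compound at 20 µM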;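 further: resorufin red fluorescence formed as diaphorase reduces resazurin using NADPH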
Diaph ctr 30uM = counter-screen for P. falciparum G6PD inhibitors: diaphorase inhibitors, oxidizers; shares compounds with PfG6PD inh; Diaphorase/resazurin coupled assay, resorufin fluorescence, 30 uM NADPH; inhibition, % at 20 µM; hit rate 29% among 820;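 active means inhibition averaging 50% or more, tested at 20 µM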
Hits are given with their value; – = inactive; · = no result shown.

SMILES	HKDC1 inhibitor	Diaphorase inh	Diaphorase act	G6PDH counter	PfG6PD inh	PfG6PD confirm	others
CC(=O)Nc1cccc(NC(=O)NC2CC(=O)N(c3ccc4c(c3)OCCO4)C2)c1 (configuration not stated)	·	·	·	·	–	·
COn1c(-c2ccc(Cl)cc2)nc2ccc(Cl)cc21	–	–	–	–	65.6	–
CCNc1cc(S(=O)(=O)C(F)(F)F)ccc1N	–	–	–	–	71.7	–
O=C(c1ccccc1)c1ccc(C(=O)N2CCN(c3ccc(O)cc3)CC2)cc1	–	·	·	·	61.0	–
CO/N=C/c1ccc(Oc2ccc([N+](=O)[O-])cc2[N+](=O)[O-])c(OC)c1	–	–	–	–	94.5	–
C=CCOc1c(Cl)cc(CNc2ccc3[nH]c(=O)[nH]c3c2)cc1OC	–	–	–	–	63.8	58.3	Diaph ctr 10uM=–;Diaph ctr 30uM=–
Cn1c(CSc2nc3ccccc3n2C)nc2ccccc21	–	–	–	–	78.0	–
C/C(=N\Nc1ccc(C)c(Cl)c1)c1cccnc1	–	·	·	·	96.0	–
Cc1ccc(C)c(S(=O)(=O)NCC(=O)OCC(=O)Nc2sccc2C(N)=O)c1	–	·	·	·	–	·
OCC[C@@H]1C[C@H](O)[C@@H](O)[C@]2(OCc3ccc4ccccc4c32)O1	·	·	·	·	–	·
CCc1c(C)nc2cc(-c3ccc(OC)c(OC)c3)nn2c1NCC1CC1	–	–	–	–	61.9	–
Cc1cc(Nc2ccc(Cl)cc2)nc(NCc2ccccc2)n1	–	–	–	–	60.5	–
COc1cccc(/C=N/NC(=S)Nc2cccc(S(=O)(=O)N(C)C)c2)c1	–	·	·	·	66.7	–
NS(=O)(=O)c1ccc(NC(=O)c2cccc(Cl)c2)cc1	–	·	·	·	–	·
CCN(CC)c1ccc(NC(=O)c2ccc(=O)[nH]c2)cc1S(=O)(=O)Nc1ccccc1OC	–	–	–	–	61.8	–
CC(=O)Nc1ccc(NC(=O)c2ccccc2Sc2ccc([N+](=O)[O-])cc2Cl)cc1	–	–	–	–	–	–
CCOc1ccccc1/C=N/NC(=O)c1cccc(S(=O)(=O)N(CC)CC)c1	–	–	–	–	110.4	60.5	Diaph ctr 10uM=63.9;Diaph ctr 30uM=53.5
COc1ccc(NC2CCCN(Cc3cccc4cnccc34)C2)cc1 (configuration not stated)	–	·	·	·	–	·
Cc1cccc(OCCn2nc(C(=O)O)c3ccccc3c2=O)c1	–	–	–	–	–	·
C[C@@H]1CN([C@H](C)CO)C(=O)CCCn2cc(nn2)CO[C@H]1CN(C)C(=O)Nc1ccc(-c2cccs2)cc1	·	·	·	·	–	·
Cc1ccc(-c2csc(NC(=O)c3ccc(Br)cc3)c2C(=O)O)cc1	–	·	·	·	117.1	52.6	Diaph ctr 10uM=–;Diaph ctr 30uM=–
CCOC(=O)c1ccc(NC(=O)c2ncn3c2C(=O)NC[C@@H]3C)cc1	·	·	·	·	–	·
COc1ccc(C(=O)C2CCCN(C(=O)Cn3nc(C)cc3C)C2)cc1F (configuration not stated)	–	·	·	·	–	·
CC1(C)OC2COC(c3[nH]nc4c(=O)[nH]c(=O)[nH]c34)C2O1 (configuration not stated)	·	·	·	·	–	·
COCc1cc(C)nc(NC2CCCCC2)c1C#N	–	–	–	–	–	·
SMILES	HKDC1 inhibitor	Diaphorase inh	Diaphorase act	G6PDH counter	PfG6PD inh	PfG6PD confirm	others
CC(C)(C)OC(=O)N1CCC(NC(=O)c2[nH]cnc2C(=O)Nc2ccccc2F)CC1	·	·	·	·	–	·
Cc1ccc(-c2c(C(=O)N/N=C/c3sccc3C)nnn2-c2nonc2N)cc1	–	·	·	·	88	–
CCOc1ccc(CNC(=O)CN2C(=O)CSc3ccc(S(=O)(=O)N4CCOCC4)cc32)cc1	·	·	·	·	–	·
CC1=CC2=C(C=O)C(=O)C(C)(O)C(O)C2=CO1 (configuration not stated)	·	·	·	·	–	·
Fc1ccc(COc2ccccc2C(=S)N2CCCC2)cc1	–	–	–	–	69.7	–
COc1cc(/C=N/O)ccc1Oc1ccc([N+](=O)[O-])cc1[N+](=O)[O-]	–	–	–	–	–	·
Cc1ccc(S(=O)(=O)N(C)/C(=N/S(=O)(=O)c2ccccc2)c2ccccc2)cc1	–	–	–	–	82.3	–
O=C(C=Cc1ccccc1)Nc1ccccc1	–	·	·	·	–	·
COCCCN1C(=O)C(CC(=O)NCc2cccs2)CC(C(=O)N(C)C)=C1C (configuration not stated)	·	·	·	·	–	·
N#CC1(NC(=O)CSc2nnc(C3CC3)n2N)CCCCC1	·	·	·	·	–	·
CCN(CC)CCCN1C(=O)C(O)=C(C(=O)c2cc3ccccc3o2)C1c1ccccn1 (configuration not stated)	–	–	–	–	–	·
COc1ccc(-c2c(C)nn3c(NC4CCCC4)cc(C)nc23)cc1OC	–	·	·	·	–	·
COc1ccc2c3c(ccc2c1)C(=O)/C(=C/O)CC3	–	·	·	·	69	–
Cc1nc2ccc(Cl)cc2n1C	·	·	·	·	–	·
COc1ccc2c(c1)CC/C(=C/c1ccncc1)C2=O	–	–	–	–	–	·
COc1cccc(OC)c1C(=O)NNS(=O)(=O)c1ccc2ccccc2c1	–	·	·	·	–	·
CN1C(=O)[C@H]2[C@@H](c3ccc(C(F)(F)F)cc3)N[C@]3(CCCN(Cc4ccc(Cl)cc4)C3=O)[C@H]2C1=O	·	·	·	·	–	·
C=CCn1c2ccccc2c(=O)c2cc(C#CC[C@@H](C)O)ccc21	–	·	·	·	67.2	–
O=C(O)CSc1c2ccccc2cc2ccccc12	–	·	·	·	–	·
CN(C)c1cccc(C(=O)Nc2cccc(F)c2)c1	–	–	–	–	68.1	–
Cc1nc2nc(C(F)(F)F)[nH]c2nc1C	·	·	·	·	–	·
CCCCCCn1c(=O)n2n(c1=O)[C@@H]1CN(S(=O)(=O)c3ccc(C)cc3)C[C@]1(O)[C@@H](OC(=O)NCC1CCCCC1)C2	·	·	·	·	65	–
CN1OC[C@@H]2CN(S(=O)(=O)c3cccc4ccccc34)[C@H](c3ccc(-c4ccccc4)cc3)C[C@@H]21	·	·	·	·	–	·
C[C@@H]1CN([C@@H](C)CO)S(=O)(=O)c2ccc(-c3ccc(C#N)cc3)cc2O[C@@H]1CN(C)Cc1ccccn1	·	·	·	·	–	·
CCCN1CCN(CCCNC(=O)CN2C(=O)COc3ccc(C(C)(C)C)cc32)CC1	·	·	·	·	–	·
CC1=C(C)C(=O)C(CCCCC#CCCCC#CCO)=C(C)C1=O	–	–	–	57	89	–
Cc1cc(C)c(C)c(S(=O)(=O)Nc2ccc3cn[nH]c3c2)c1C	–	·	·	·	92	–
N#CC1=C2SCN(Cc3ccco3)CN2C(=O)CC1c1cccc2ccccc12 (configuration not stated)	–	–	–	–	63.0	–
CN(CC(=O)Nc1ccccc1Br)C(=O)c1ccccc1OCc1ccc(Cl)cc1	–	·	·	·	59.2	–
